The values below come from the RNAGym collection of RNA variant scans (doi:10.1126/science.aae0568).

This sample holds only a part of the variants without activity.

The labels stand for the following.
B1: tRNA (parent)
chain: GUUCCGUUGGCGUAAUGGUAACGCGUCUCCCUCCUAAGGAGAAGACUGCGGGUUCGAGUCCCGUACGGAACG

This series covers variants of B1. Kind of series: yeast fitness relative to wild type (ratio to wild type); higher = fitter; tRNA-Arg(CCU), competitive growth, 37 C, YPD. The method in brief: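 For this measurement, the tRNA-Arg(CCU) gene was varied by chemical synthesis at a 3% per-site mutation rate across 69 sites, and each variant was placed at the native genomic locus in Saccharomyces cerevisiae. The pooled strains went through a 24-hour competition in YPD at 37°C in six parallel replicates, with amplicons from start and end populations read by 100-nucleotide paired-end sequencing. Darwinian fitness relative to wild type followed from the change in each genotype's frequency. Genotypes needed ≥ 100 starting reads, and estimates < 0.5 were set to 0.5.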
In the case of GUUCCGUUGGCGUAGUGGUAACGCGUCUCCCUCCUAAGGAGAGGACUGCGGGUUCGAGUCCCGUACGGAACG [A15G A43G], the yeast fitness was 0.975.

As for GUUCCGUUGGCGUAGUGGUAACGCGUCUCCCUCCUAAGGAGAAGACUGCGGGUUCGAGUCCCGUGCGGACCG [A15G A65G A70C], the yeast fitness was found to be 0.714.

For the variant GUUCCGUUGGCGUAGUGGUAACGCGUCUCCCUCCUUAGGAGAAGACUGCGGGUUCGAGUCCCGUACGGAACG [A15G A36U], the yeast fitness came to 0.679.

With GUUCCGUUGGCGUAGUGGUAACGCGUCUCCCUCCUGAGGAGAAGACUGCGGGUUCGAGUCCCGUACGGAACG [A15G A36G], the yeast fitness stood at 0.867.

Turning to GUUCCGUUGGCGUAGUGGUAAUGCGUCUCCCUCCUAAGGAGAAGACUGCGGGUUCGAGUCCCGUACGGAACG [A15G C22U], the yeast fitness amounted to 0.871.

For the variant GUUCCGUUGGCGUAGUGGUAACGCGUCUCCCUCCUAUGGAGACGACUGCGGGUUCGAGUCCCGUACGGAACG [A15G A37U A43C], the yeast fitness was found to be 0.518.

As for GUUCCGUUGGCGUAGUGGUAACGCGUCUCCCUCCUAAGGAGAAGUCUACGGGUUCGAGUCCCGUACGGAACG [A15G A45U G48A], the yeast fitness was determined as 0.636.

Take GUUCCGUUGGCGUAGUGGUAAGGCGUCUCCCUCCCAAGGAGAUGACUGCGGGUUCGAGUCCCGUACGGAACG [A15G C22G U35C A43U]: the yeast fitness turned out to be 0.556.

As to GUUCCGUUGGCGUAGUGGUAACGCGUCUCCCUCCUAGGGAGAAGACUGCGGGUUAGAGUCCCGUACGGAACG [A15G A37G C55A], the yeast fitness is not above 0.5.

For GUUCCGUUGGCGUAGUGGUAACGCGUCUCCCUCCUAAGGAGGAGACUACGGGUUCGAGUCCCGUACGGAACG [A15G A42G G48A], the yeast fitness came out at 0.774.

For the variant GUUCCGUUGGCGUAGUGGUAACGCGUCUCCCUCCUGAGGAGAACACUGCGGGUUCGAGUCCCGUACGGAACG [A15G A36G G44C], the yeast fitness was 0.659.

Take GUUCCGUUGGCGUAGUGGUAACGCGUCUCCCUCCUACGGAGAAGACUCCGGGUUCGAGUCCCGUACGGAACG [A15G A37C G48C]: the yeast fitness is not above 0.5.

Turning to GUUCCGUUGGCGUAGUGGUAUCGCGUCUCCCUCCUAAGGAGAAGACUGCGGGUUCGAGUCCCAUACGGAACG [A15G A21U G63A], the yeast fitness was 0.627.

For GUUCCGUUGGCGUAGUGGUACCGCGUCUCCCUCUUAAGGAGAAGACUGCGGGUUCGAGUCUCGUACGGAACG [A15G A21C C34U C61U], the yeast fitness was not above 0.5.

For GUUCCGUUGGCGUAGUGGUCACGCGUCUGCCUCCUAAGGAGAAGACUGCGGGUUCGAGUCCCGUACAGAACG [A15G A20C C29G G67A], the yeast fitness was not above 0.5.

Consider GUUCCGUUGGCGUAGUGGUAACGCGUCUCCCUCCUAAGGAGAAGACUGCGGGUUCGCGUCCAGUACGGAACG [A15G A57C C62A], for which the yeast fitness was not above 0.5.

On to GUUCCGUUGGCGUAGUGGUAACGCGUCUCCCUCCUGAGGAGAAGACUGCGGGUUCGAGUCCCGUACGGACCG [A15G A36G A70C], for which the yeast fitness was determined as 0.674.

Turning to GUUCCGUUGGCGUAGUGGUCACGCGUCUCCCUCAUAAGGAGAAGACUGCGGGUUCGAGUCCCGUACGGAACG [A15G A20C C34A], the yeast fitness was not above 0.5.

Regarding GUUCCGUUGGCGUACUGGUAACGCGUCUCCCUCCUAAGGAGAAGACUGCGGGUUCGAGUCCCGCACGGAACG [A15C U64C], the yeast fitness was 0.956.

With GUUCCGUUGGCGUACUGGUAACGCGUCUCCCUCCUAAGGAGAAGACUGCGGGUUCGAGUCCCGAACGGAACG [A15C U64A], the yeast fitness came to 0.74.

Consider GUUCCGUUGGCGUAGUGGUGCCGCGUCUCCUUCCUAAGGAGAAGACUGCGGGUUCGAGUCCCGUACGGAACG [A15G A20G A21C C31U], for which the yeast fitness was not above 0.5.

Turning to GUUCCGUUGGCGUAGUGGUUACGCGUCUCCCUCCUAAGAAGAAGACUGCGGGUUCGAGUCCCGUACGGCACG [A15G A20U G39A A69C], the yeast fitness was not above 0.5.

For the variant GUUCCGUUGGCGUAGUGGUACCGCGUCUCCCUCCUAAGGAGAAGACUGCGGGUUCGAGUCCCGUUCGGAACG [A15G A21C A65U], the yeast fitness was found to be 0.641.

GUUCCGUUGGCGUAGUGGUAACGCGUCUCCCUCCUUAGGAGAAGACUGCGGGUUUGAGUCCCGUUCGGAACG [A15G A36U C55U A65U]: the yeast fitness was not above 0.5.

As to GUUCCGUUGGCGUAGUGGUAACGCGUCUCCCUCCUAAGGCGAAGACUGCAGGUUCGAGUCCCGUACGGAACG [A15G A40C G50A], the yeast fitness is not above 0.5.

Take GUUCCGUUGGCGUAGUGGUAACGCGUCUCCCUCCUAAGGAGAUGACUGCGGGUUCGCGUCCCGUACGGAACG [A15G A43U A57C]: the yeast fitness came out at 0.559.

Turning to GUUCCGUUGGCGUAGUGGUACCGUGUCUCCCUCCUAAGGAGAAGACUGCGGGUUCGAGUCCCGUACGGAACG [A15G A21C C24U], the yeast fitness is not above 0.5.

In the case of GUUCCGUUGGCGUAGUGGUUACGCGCCUGCCACCUAAGGAGAAGACUGCGGGUUCGAGUCCCGUACGGAACG [A15G A20U U26C C29G U32A], the yeast fitness worked out at 0.591.

On to GUUCCGUUGGCGUAGUGGUAACGCGUCUCCCUCCUAAGGAGCAGACUGAGGGUUCGAGUCCCGUACGGAACG [A15G A42C C49A], for which the yeast fitness was 0.527.

With GUUCCGUUGGCGUAGUGGUAACGCGUCUCCCUCCUAAGGAGAAGACUGCGGGUUCGAGUCCCGUCCGGAACG [A15G A65C], the yeast fitness worked out at 0.867.

In the case of GUUCCGUUGGCGUAGUGGUACCGGGUCUCCCUCCUAAGGUGAAGACUGCGGGUUCGAGUCCCGUACGGAACG [A15G A21C C24G A40U], the yeast fitness is not above 0.5.

Take GUUCCGUUGGCGUAGUGGUUACGCGUCUGCCUCCUAAGGAGAGGACUGCGGGUUCGAGUCCCGUACGGAACG [A15G A20U C29G A43G]: the yeast fitness was not above 0.5.

Regarding GUUCCGUUGGCGUAGUGGUCACGGGUCUCCCUCCUAAGGAGAAGACUGCGGGUUCGGGUCCCGUACGGAACG [A15G A20C C24G A57G], the yeast fitness is not above 0.5.

With GUUCCGUUGGCGUAGUGGUAACGCGUCUCCCUCCUAAGGAGAAGACUGCGGGUUCGAGUCCCGUACGGACCG [A15G A70C], the yeast fitness worked out at 1.04.

As to GUUCCGUUGGCGUAGUGGUAACGCGUCUCCCUCCUAAGGAGAAGACUGCGGGUUCGAGUCCCGUACGGAGCG [A15G A70G], the yeast fitness was found to be 0.999.

For the variant GUUCCGUUGGCGUAGUGGUAUCGCGUCUCCCUCCUUAGGAGAAGACUGUGGCUUCGAGUCCAGUACAGAACG [A15G A21U A36U C49U G52C C62A G67A], the yeast fitness is not above 0.5.

In the case of GUUCCGUUGGCGUAGUGGUAGCGCGUCUCCCUCCUAAGGAGAAGACUGCGGCUUCGAGUCCAGUACGGAACG [A15G A21G G52C C62A], the yeast fitness is 0.616.

Regarding GUUCCGUUGGCGUAGUGGUAACGCGUCUCCCUCCUAAGGAGAAGACUGCGGGUUCGUGUGCCGUACGCAACG [A15G A57U C60G G68C], the yeast fitness is not above 0.5.
